In ChEMBL document CHEMBL4024770, “Augmentation of Anticancer Drug Efficacy in Murine Hepatocellular Carcinoma Cells by a Peripherally Acting Competitive N-Methyl-d-aspartate (NMDA) Receptor Antagonist” (J Med Chem, 2017):
The source made the active and inactive calls. The rule behind the calls is not given here.

Assays:
[1] = target: Glutamate NMDA receptor; Grin1/Grin2a (Rattus norvegicus, UniProt P35439+Q00959); test: Antagonist activity at recombinant rat GluN1a/GluN2A expressed in Xenopus laevis oocytes assessed as inhibition of glycine/glutamate-mediated current responses by two-electrode voltage clamp method; assay type: cell-based
In short: (§1)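 Xenopus oocytes were injected with rat GluN1 and GluN2A–D cRNA (1:2) and recorded 2–6 days later by TEVC at room temperature, −40 mV, in Ba2+-containing recording solution, pH 7.4. Currents were evoked by 100 μM glycine plus glutamate at 2–3× EC50: 10 μM for GluN2A, 3 μM for GluN2B and GluN2C, 1 μM for GluN2D. IC50 from Hill fits per oocyte; Ki estimated.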

[2] = target: Glutamate NMDA receptor; Grin1/Grin2b (Rattus norvegicus, UniProt P35439+Q00960); test: Antagonist activity at recombinant rat GluN1a/GluN2B expressed in Xenopus laevis oocytes assessed as inhibition of glycine/glutamate-mediated current responses by two-electrode voltage clamp method; assay type: cell-based; in short: as §1
[3] = target: Glutamate NMDA receptor; Grin1/Grin2c (Rattus norvegicus, UniProt P35439+Q00961); test: Antagonist activity at recombinant rat GluN1a/GluN2C expressed in Xenopus laevis oocytes assessed as inhibition of glycine/glutamate-mediated current responses by two-electrode voltage clamp method; assay type: cell-based; in short: as §1
[4] = target: Ionotropic glutamate receptor NMDA 1/2D (Rattus norvegicus, UniProt P35439+Q62645); test: Antagonist activity at recombinant rat GluN1a/GluN2D expressed in Xenopus laevis oocytes assessed as inhibition of glycine/glutamate-mediated current responses by two-electrode voltage clamp method; assay type: cell-based; in short: as §1
[5] = organism: Mus musculus; test: Antagonist activity at NMDA receptor in Nras driven p53 deficient mouse HCC cell membranes assessed as LPS-stimulated PGE2 levels at 10 uM after 24 hrs by LC-MS/MS method (reference value: 162 +/- 7%); parameters: scale not given: the % may be the effect or the level left
In short: (§2)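 Mouse Nras-driven p53−/− HCC cells in DMEM with 2 mM L-glutamine, 10% heat-inactivated FBS and penicillin/streptomycin. Cells incubated 24 h with or without antagonist, either without LPS or with 2.5 μg/mL LPS in the growth medium. Cells washed three times with ice-cold HBSS and lysed in acetonitrile on ice. PGE₂ in lysates measured by LC-MS/MS (LLOQ 1 nM) and expressed as % of control; n=3.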

[6] = organism: Mus musculus; test: Antagonist activity at NMDA receptor in Nras driven p53 deficient mouse HCC cell membranes assessed as inhibition of NMDA-induced intracellular Ca2+ transients at 20 uM […] by fluo-4AM dye-based fluorescence assay
In short: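 Intact murine HCC cells loaded with 5 μM Fluo-4-AM for 45 min, then washed out for 20 min in BSS (mM: 2.5 KCl, 152 NaCl, 10 glucose, 2 CaCl₂, 10 HEPES, pH 7.4). 150 μM NMDA applied for 15 s by fast perfusion, alone or together with antagonist. Fluorescence imaged with 495 nm excitation on a CCD camera. Read-out is the percentage of cells showing induced Ca²⁺ transients; n=5.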

[7] = organism: Mus musculus; test: Antagonist activity at NMDA receptor in Nras driven p53 deficient mouse HCC cell membranes assessed as PGE2 levels at 10 uM after 24 hrs by LC-MS/MS method relative to control; parameters: scale not given: the % may be the effect or the level left; in short: as §2
[8] = organism: Mus musculus; test: Antagonist activity at NMDA receptor in Nras driven p53 deficient mouse HCC cell membranes assessed as potentiation of 1 uM sorafenib-mediated antiproliferative activity by measuring cell viability at 100 uM after 72 hrs by resazurin assay (reference value: […] +/- […]%)
[9] = organism: Mus musculus; test: Antagonist activity at NMDA receptor in Nras driven p53 deficient mouse HCC cell membranes assessed as potentiation of 2.5 uM sorafenib-mediated antiproliferative activity by measuring cell viability at 100 uM after 72 hrs by resazurin assay (reference value: […] +/- […]%)
[10] = organism: Mus musculus; test: Antagonist activity at NMDA receptor in Nras driven p53 deficient mouse HCC cell membranes assessed as potentiation of 5 uM sorafenib-mediated antiproliferative activity by measuring cell viability at 100 uM after 72 hrs by resazurin assay (reference value: […] +/- […]%)
[11] = organism: Mus musculus; test: Antagonist activity at NMDA receptor in Nras driven p53 deficient mouse HCC cell membranes assessed as potentiation of 10 uM sorafenib-mediated antiproliferative activity by measuring cell viability at 100 uM after 72 hrs by resazurin assay (reference value: […] +/- […]%)
[12] = Antiproliferative activity against Nras driven p53 deficient mouse HCC cells assessed as cell viability at 100 uM after 72 hrs by resazurin assay relative to control; assay type: functional; details: read-out: Activity
[13] = target: Glutamate receptor ionotropic, kainate 3 (Rattus norvegicus, UniProt P42264); test: Displacement of [3H]-KA from recombinant homomeric rat GluK3a receptor expressed in baculovirus infected Sf9 insect cell membranes by scintillation counting method
[14] = Displacement of [3H]-AMPA from AMPA receptor in Sprague-Dawley rat brain synaptosomes after 30 mins by scintillation counting method; assay type: subcellular
[15] = Displacement of [3H]-KA from KA receptor in Sprague-Dawley rat brain synaptosomes after 60 mins by scintillation counting method; assay type: subcellular
[16] = Displacement of [3H]-CGP-39653 from NMDA receptor in Sprague-Dawley rat brain synaptosomes after 60 mins by scintillation counting method; assay type: subcellular
[17] = target: Glutamate receptor ionotropic, kainate 1 (Rattus norvegicus, UniProt P22756); test: Displacement of [3H]-SYM2081 from recombinant homomeric rat GluK1 (Q)1b receptor expressed in baculovirus infected Sf9 insect cell membranes by scintillation counting method
[18] = target: Glutamate receptor ionotropic, kainate 2 (Rattus norvegicus, UniProt P42260); test: Displacement of [3H]-KA from recombinant homomeric rat GluK2 (V,C,R)a receptor expressed in baculovirus infected Sf9 insect cell membranes by scintillation counting method
Chain of Glutamate receptor ionotropic, kainate 2 (P42260 whole entry): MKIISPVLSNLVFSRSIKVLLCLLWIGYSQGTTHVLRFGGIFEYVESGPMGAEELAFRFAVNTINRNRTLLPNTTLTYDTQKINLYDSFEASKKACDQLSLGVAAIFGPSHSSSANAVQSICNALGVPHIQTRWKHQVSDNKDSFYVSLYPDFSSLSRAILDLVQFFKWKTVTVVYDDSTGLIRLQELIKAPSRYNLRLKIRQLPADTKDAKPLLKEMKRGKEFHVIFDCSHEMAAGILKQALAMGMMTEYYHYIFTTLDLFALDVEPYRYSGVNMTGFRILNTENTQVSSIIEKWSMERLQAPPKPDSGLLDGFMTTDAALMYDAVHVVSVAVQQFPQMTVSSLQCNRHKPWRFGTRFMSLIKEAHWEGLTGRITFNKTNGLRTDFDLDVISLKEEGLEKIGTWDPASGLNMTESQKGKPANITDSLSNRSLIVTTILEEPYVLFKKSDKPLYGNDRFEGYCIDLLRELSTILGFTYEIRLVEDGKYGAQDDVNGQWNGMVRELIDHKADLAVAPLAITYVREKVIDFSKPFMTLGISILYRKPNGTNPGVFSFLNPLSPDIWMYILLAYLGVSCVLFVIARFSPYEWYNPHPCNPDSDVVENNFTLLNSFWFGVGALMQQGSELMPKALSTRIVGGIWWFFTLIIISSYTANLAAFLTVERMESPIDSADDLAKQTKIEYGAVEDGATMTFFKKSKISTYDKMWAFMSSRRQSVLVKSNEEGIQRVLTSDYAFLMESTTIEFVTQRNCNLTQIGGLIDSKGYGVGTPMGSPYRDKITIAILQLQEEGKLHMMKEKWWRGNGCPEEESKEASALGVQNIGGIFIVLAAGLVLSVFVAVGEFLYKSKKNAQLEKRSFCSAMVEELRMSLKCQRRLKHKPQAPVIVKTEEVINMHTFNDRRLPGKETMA

Chain of Glutamate receptor ionotropic, kainate 1 (P22756 whole entry): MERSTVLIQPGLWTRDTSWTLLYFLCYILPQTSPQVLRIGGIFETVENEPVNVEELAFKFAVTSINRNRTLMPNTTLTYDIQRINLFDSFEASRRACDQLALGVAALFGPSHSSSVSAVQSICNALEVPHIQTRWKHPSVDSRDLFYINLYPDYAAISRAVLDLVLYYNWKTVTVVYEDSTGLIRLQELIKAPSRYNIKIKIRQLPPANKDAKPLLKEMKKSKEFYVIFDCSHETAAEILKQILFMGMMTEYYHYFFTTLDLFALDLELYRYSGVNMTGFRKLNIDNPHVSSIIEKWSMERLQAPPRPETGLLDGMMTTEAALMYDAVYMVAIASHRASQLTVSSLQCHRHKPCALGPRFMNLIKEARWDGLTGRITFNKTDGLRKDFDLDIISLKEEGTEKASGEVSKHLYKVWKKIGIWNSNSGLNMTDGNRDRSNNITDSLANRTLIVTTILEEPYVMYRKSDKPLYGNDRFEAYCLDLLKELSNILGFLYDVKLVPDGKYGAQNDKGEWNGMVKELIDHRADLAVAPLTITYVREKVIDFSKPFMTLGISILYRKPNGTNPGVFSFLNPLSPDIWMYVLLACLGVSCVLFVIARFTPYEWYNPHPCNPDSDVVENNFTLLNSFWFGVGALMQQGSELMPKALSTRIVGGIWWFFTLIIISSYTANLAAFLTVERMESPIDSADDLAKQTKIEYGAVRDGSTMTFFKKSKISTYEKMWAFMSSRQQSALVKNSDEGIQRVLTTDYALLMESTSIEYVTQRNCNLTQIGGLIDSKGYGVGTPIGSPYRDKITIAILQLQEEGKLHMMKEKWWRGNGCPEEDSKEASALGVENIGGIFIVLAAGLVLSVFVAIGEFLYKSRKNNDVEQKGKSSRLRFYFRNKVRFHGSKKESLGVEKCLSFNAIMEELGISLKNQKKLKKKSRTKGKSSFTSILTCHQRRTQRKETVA
Chain of Glutamate receptor ionotropic, kainate 3 (P42264 whole entry): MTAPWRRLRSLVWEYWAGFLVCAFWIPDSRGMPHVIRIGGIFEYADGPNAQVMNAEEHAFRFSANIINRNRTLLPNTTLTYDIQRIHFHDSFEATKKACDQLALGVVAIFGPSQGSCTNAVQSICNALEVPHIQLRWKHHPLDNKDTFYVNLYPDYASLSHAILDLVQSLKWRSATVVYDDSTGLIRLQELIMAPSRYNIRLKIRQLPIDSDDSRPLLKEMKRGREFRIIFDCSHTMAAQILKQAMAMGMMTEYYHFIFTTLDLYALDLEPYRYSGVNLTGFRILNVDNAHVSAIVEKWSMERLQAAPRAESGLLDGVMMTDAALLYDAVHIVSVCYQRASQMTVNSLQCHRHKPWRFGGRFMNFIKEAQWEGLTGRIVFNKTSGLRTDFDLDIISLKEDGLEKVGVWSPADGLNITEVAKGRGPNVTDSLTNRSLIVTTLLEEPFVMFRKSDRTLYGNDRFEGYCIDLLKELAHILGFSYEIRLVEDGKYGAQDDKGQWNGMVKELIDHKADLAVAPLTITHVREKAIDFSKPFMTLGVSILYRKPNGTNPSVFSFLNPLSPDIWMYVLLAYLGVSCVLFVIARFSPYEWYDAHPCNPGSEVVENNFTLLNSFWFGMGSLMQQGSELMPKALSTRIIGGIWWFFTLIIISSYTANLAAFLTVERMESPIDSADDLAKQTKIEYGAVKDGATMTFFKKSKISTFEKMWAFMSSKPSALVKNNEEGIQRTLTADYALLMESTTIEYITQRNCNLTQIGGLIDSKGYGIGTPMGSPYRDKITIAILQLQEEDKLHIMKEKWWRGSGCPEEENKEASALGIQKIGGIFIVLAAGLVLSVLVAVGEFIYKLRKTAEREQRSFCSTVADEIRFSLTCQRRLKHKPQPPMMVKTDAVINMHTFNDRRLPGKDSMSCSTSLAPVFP
Chain of Glutamate NMDA receptor; Grin1/Grin2a (Q00959 whole entry, other chains not shown): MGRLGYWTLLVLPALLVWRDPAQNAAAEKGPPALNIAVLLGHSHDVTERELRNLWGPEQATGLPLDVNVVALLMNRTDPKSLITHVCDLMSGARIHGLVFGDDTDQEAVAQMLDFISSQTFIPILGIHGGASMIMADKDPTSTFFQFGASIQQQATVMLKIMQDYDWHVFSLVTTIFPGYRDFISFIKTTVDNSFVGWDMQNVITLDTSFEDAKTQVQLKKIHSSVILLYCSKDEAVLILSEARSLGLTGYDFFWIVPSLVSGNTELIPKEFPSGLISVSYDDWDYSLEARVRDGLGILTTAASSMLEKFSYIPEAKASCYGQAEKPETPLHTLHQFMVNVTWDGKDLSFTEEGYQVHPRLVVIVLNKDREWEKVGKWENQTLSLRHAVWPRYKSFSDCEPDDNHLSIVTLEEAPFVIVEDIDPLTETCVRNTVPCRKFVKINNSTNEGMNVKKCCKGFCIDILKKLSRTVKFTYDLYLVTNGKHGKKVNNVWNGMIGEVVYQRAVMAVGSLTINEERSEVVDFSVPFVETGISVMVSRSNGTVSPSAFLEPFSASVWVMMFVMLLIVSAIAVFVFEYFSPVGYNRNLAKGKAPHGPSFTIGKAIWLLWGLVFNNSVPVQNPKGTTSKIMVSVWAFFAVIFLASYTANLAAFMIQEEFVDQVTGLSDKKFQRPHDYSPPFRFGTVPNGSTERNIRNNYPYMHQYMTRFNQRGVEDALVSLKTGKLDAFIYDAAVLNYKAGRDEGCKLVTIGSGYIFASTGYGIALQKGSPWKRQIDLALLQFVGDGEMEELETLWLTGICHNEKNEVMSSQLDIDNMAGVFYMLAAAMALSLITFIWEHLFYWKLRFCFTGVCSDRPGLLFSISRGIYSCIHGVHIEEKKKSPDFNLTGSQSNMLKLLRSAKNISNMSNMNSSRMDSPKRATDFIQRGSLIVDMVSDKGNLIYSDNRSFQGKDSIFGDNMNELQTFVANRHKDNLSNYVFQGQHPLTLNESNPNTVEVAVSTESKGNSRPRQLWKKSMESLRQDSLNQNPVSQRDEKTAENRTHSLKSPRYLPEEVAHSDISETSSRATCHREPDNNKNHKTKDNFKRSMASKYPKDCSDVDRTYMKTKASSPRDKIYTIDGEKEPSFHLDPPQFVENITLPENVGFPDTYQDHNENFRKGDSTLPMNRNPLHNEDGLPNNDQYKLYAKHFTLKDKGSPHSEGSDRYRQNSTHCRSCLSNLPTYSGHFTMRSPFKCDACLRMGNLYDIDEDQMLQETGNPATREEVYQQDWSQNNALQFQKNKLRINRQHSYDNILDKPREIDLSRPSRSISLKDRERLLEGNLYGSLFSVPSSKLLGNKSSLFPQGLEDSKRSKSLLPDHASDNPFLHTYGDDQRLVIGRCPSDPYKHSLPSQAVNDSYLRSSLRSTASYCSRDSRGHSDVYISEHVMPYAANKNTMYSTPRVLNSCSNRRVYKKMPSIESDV

Ki [13]	IC50 [14]	IC50 [15]	Ki [16]	Ki [17]	Ki [18]	Compound	also measured
–	–	–	–	–	–	N[C@H](CCCP(=O)(O)O)C(=O)O	Ki [1]: 390 nM; Ki [2]: 2800 nM; Ki [3]: 5.9 µM; Ki [4]: 21 µM; Activity [5]: 110%; inhibition [6]: Active; Activity [7]: 58%; Activity [8]: 70%; Activity [9]: 63%; Activity [10]: 44%; Activity [11]: 16%; viability at 100 µM [12]: 79%
11 µM	> 100 µM	59 µM	4.6 µM	12 µM	> 100 µM	Cl.O=C(O)c1cc([C@H]2CCN[C@@H]2C(=O)O)ccc1F	pIC50 [15]: 4.23; pKi [16]: 5.34
> 100 µM	> 100 µM	> 100 µM	> 100 µM	> 100 µM	> 100 µM	NC(=O)c1cccc([C@H]2CCN[C@@H]2C(=O)O)c1	–
> 1000 µM	> 100 µM	> 100 µM	> 100 µM	> 1000 µM	> 1000 µM	N#Cc1cccc([C@H]2CCN[C@@H]2C(=O)O)c1	–
> 100 µM	> 100 µM	> 100 µM	> 100 µM	> 1000 µM	> 1000 µM	O=C(O)[C@H]1NCC[C@@H]1c1cccc(B(O)O)c1	–
–	> 100 µM	> 100 µM	35 µM	–	–	O=C(O)[C@H]1NCC[C@@H]1c1ccc(O)c(O)c1	pKi [16]: 4.46
> 100 µM	> 100 µM	> 100 µM	> 100 µM	> 100 µM	> 100 µM	O=C(O)[C@H]1NCC[C@@H]1c1cccc(Cl)c1	–
–	> 100 µM	> 100 µM	> 100 µM	–	–	Nc1cccc([C@H]2CCN[C@@H]2C(=O)O)c1	–
> 100 µM	> 100 µM	> 100 µM	–	> 100 µM	> 100 µM	Cc1ccc([C@H]2CCN[C@@H]2C(=O)O)cc1C(=O)O	–
> 100 µM	> 100 µM	> 100 µM	–	> 100 µM	> 100 µM	O=C(O)c1cc([C@H]2CCN[C@@H]2C(=O)O)ccc1Br	–
> 100 µM	> 100 µM	> 100 µM	> 100 µM	> 100 µM	> 100 µM	O=C(O)[C@H]1NCC[C@@H]1c1cccc(C(F)(F)F)c1	–
